Test results taken from ChEMBL document CHEMBL4402562, “Discovery of Novel Peptidomimetic Boronate ClpP Inhibitors with Noncanonical Enzyme Mechanism as Potent Virulence Blockers in Vitro and in Vivo” (J Med Chem, 2020).
Calls of active or inactive are those of the source. The rule behind the calls is not given here.

Assays:
[1] = target: T1, ATP-dependent Clp protease proteolytic subunit (Staphylococcus aureus (strain NCTC 8325)) (UniProt Q2G036); assay: (§1) Inhibition of N-terminal His6-sumo-tagged full length Staphylococcus aureus ClpP expressed in Escherichia coli BL2 (DE3) pre-incubated for 10 mins before Suc-LY-AMC addition and measured after 1 hr by fluorescence based assay
T1 sequence (whole entry): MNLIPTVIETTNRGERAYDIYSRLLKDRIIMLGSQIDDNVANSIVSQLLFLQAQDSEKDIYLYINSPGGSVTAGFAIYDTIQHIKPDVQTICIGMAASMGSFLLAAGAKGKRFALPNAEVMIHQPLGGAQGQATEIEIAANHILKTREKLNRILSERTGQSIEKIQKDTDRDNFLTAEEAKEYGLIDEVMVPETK
Outline: (§2)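 SaClpP (1 μM monomer) in 100 mM Hepes pH 7.0, 100 mM NaCl. Preincubated 10 min at RT with inhibitor, two-fold dilutions over 8 steps from 100 μM. Suc-LY-AMC at 200 μM, 380/440 nm recorded for 1 h at 37 °C, slopes normalized to DMSO. For kinact/Ki, inhibitor premixed with substrate and reaction started by enzyme, fitted by least squares. Thrice, triplicate wells.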

[2] = target: T2, ATP-dependent Clp protease proteolytic subunit (Staphylococcus aureus (strain NCTC 8325), UniProt Q2G036); assay: as §1; outline: as §2
T2 sequence (Q2G036 whole entry): T1 sequence (whole entry)

[3] = target: T1, ATP-dependent Clp protease proteolytic subunit (Staphylococcus aureus (strain NCTC 8325)); assay: Inhibition of N-terminal His6-sumo-tagged full length Staphylococcus aureus ClpP expressed in Escherichia coli […] (DE3) assessed as Kinact/Ki ratio […] and measured after 1 hr by fluorescence based assay
[4] = target: T2, ATP-dependent Clp protease proteolytic subunit; assay: Inhibition of ClpP in methicillin-resistant Staphylococcus aureus ATCC 33591 assessed as reduction in bacteria-induced hemolysis of sheep erythrocytes by measuring hemoglobin release incubated for 15 mins
[5] = Induction of hemolysis in sheep erythrocytes by measuring hemoglobin release incubated for 15 mins; assay type: cell-based, Ovis aries, Erythrocyte
Outline: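 Serially diluted compound mixed directly with 2% sheep erythrocytes in 10 mM Tris pH 7.4, 0.9% NaCl. Buffer served as negative and water as positive control. After 1,500 rpm, 15 min spin, released hemoglobin read at 545 nm. Three experiments, triplicate tubes.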

[6] = Cytotoxicity in human HeLa cells assessed as reduction in cell viability incubated for 24 hrs by MTT assay; assay type: cell-based
Outline: (§3)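 MTT assay. HeLa (3×10^3 cells) or HepG2 (4×10^3 cells) seeded in DMEM and grown 24 h, then given compound for a further 24 h. Absorbance read at 570 nm against DMSO wells. GI50 from dose-response fit; three experiments, triplicate wells.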

[7] = Cytotoxicity in human HepG2 cells assessed as reduction in cell viability incubated for 24 hrs by MTT assay; assay type: cell-based; outline: as §3
[8] = target: T1, ATP-dependent Clp protease proteolytic subunit (Staphylococcus aureus (strain NCTC 8325)); assay: as §1, with “[…] at 20-fold molar excess” for “(DE3)”, “hr followed by dialysis for 72 hrs” for “hr”, “assay relative to control” for “assay”
Outline: (§4)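 ClpP (1 μM, 100 mM Hepes pH 7.0, 100 mM NaCl) incubated 1 h at RT with 20-fold molar excess inhibitor or DMSO. Dialyzed at 4 °C, buffer changed after 6 h and then every 24 h. Aliquots assayed for peptidase activity with Suc-LY-AMC. Thrice, single sample.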

[9] = target: T1, ATP-dependent Clp protease proteolytic subunit (Staphylococcus aureus (strain NCTC 8325)); assay: Binding affinity to N-terminal His6-sumo-tagged full length Staphylococcus aureus ClpP expressed in Escherichia coli […] assessed as change in melting temperature at 100 uM by differential scanning calorimetry analysis
Outline: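 DSC: SaClpP at 0.5 mg/mL (25 μM) incubated at RT with 100 μM inhibitor in assay buffer. Scanned at 1 °C/min over 30–90 °C, with a buffer-buffer scan subtracted. Tm taken as the thermogram peak maximum. Run once, single sample.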

[10] = Inhibition of Pseudomonas aeruginosa ClpP1 expressed in Escherichia coli […] pre-incubated for 10 mins before Suc-LY- AMC addition and measured after 1 hr by fluorescence based assay relative to control
Outline: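 PaClpP1 (0.5 μM monomer) in 25 mM Tris-Cl pH 7.5, 150 mM NaCl. Preincubated 10 min at RT with inhibitor, two-fold dilutions over 8 steps from 50 μM. Then 50 μM Suc-LY-AMC, 380/440 nm for 1 h at 37 °C, slopes normalized to DMSO. Thrice, triplicate wells.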

[11] = target: 20S proteasome (Homo sapiens) (UniProt P49721+P20618+P28074+P28062+P28065+P28072+P25786+P25787+P25788+P25789+P28066+P60900+O14818+Q8TAA3+P40306+A5LHX3+P49720+P28070+Q99436); assay: Inhibition of 20S proteasome (unknown origin) pre-incubated before Suc-LLVY-AM addition and measured after 1 hr by fluorescence based assay; assay type: protein-complex assay
[12] = target: T1, ATP-dependent Clp protease proteolytic subunit (Staphylococcus aureus (strain NCTC 8325)); assay: as §1, with “[…] assessed as enzyme activity recovery level at 20-fold molar excess” for “(DE3)”, “hr followed by dialysis up to 72 hrs” for “hr”, “assay relative to control” for “assay”; design: scale not given: the % may be the effect or the level left; outline: as §4
[13] = Inhibition of human ClpP (57 to 277 residues) expressed in Escherichia coli […] pre-incubated for 10 mins before Ac-WLA-AMC addition and measured after 1 hr by fluorescence based assay relative to control
Outline: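 hClpP (3.5 μM monomer) in 25 mM Tris-HCl pH 8.0, 100 mM KCl. Preincubated 10 min at RT with inhibitor, two-fold dilutions over 8 steps from 100 μM. Then 100 μM Ac-WLA-AMC, 380/440 nm for 1 h at 37 °C, slopes normalized to DMSO. Thrice, triplicate wells.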

[14] = Inhibition of AlgW (unknown origin) up to 100 uM pre-incubated for 10 mins before Abz-T-V-A-W-pNA addition and measured after 1 hr by fluorescence based assay
[15] = target: Coagulation factor X (Homo sapiens) (UniProt P00742); assay: Inhibition of human F10a up to 100 uM pre-incubated for 10 mins before Pefachrome Fxa addition and measured after […] based assay
[16] = tested on: Staphylococcus aureus; assay: (§5) Antivirulence activity against methicillin-resistant Staphylococcus aureus ATCC 33591 infected in BALB/c mouse model of skin abscess assessed as preservation of skin integrity at 3 mg/kg injected into shaved area of skin once daily for 4 days measured after 12 hrs post last dose by hematoxylin and eosin staining based optical microscopy; assay type: functional, organism-based
Outline: (§6)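 Same MRSA ATCC 33591 skin-abscess model in female BALB/c mice (n=5/group), 40 µL compound at 1.5 or 3 mg/kg injected into the infected shaved skin once daily for 4 days. On day 4 infected skin and heart, liver, spleen, lung, kidney fixed in 4% paraformaldehyde, embedded, sectioned, H&E stained and examined by microscopy; PBS-treated uninfected and vehicle controls.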

[17] = tested on: Staphylococcus aureus; assay: as §5, with “reduction in spleen histopathological changes” for “preservation of skin integrity”; assay type: functional, organism-based; outline: as §6
[18] = tested on: Staphylococcus aureus; assay: as §5, with “reduction in severe alveolar destruction” for “preservation of skin integrity”; assay type: functional, organism-based; outline: as §6
[19] = tested on: Staphylococcus aureus; assay: as §5, with “reduction in liver histopathological changes” for “preservation of skin integrity”; assay type: functional, organism-based; outline: as §6
[20] = tested on: Staphylococcus aureus; assay: as §5, with “reduction in” for “preservation of”, “inflammation” for “integrity”; assay type: functional, organism-based; outline: as §6
[21] = tested on: Staphylococcus aureus; assay: as §5, with “reduction in heart histopathological changes” for “preservation of skin integrity”; assay type: functional, organism-based; outline: as §6
[22] = tested on: Staphylococcus aureus; assay: as §5, with “reduction in kidney histopathological changes” for “preservation of skin integrity”; assay type: functional, organism-based; outline: as §6
[23] = tested on: Staphylococcus aureus; assay: as §5, with “reduction in interstitium thickening” for “preservation of skin integrity”; assay type: functional, organism-based; outline: as §6

Chain of Coagulation factor X (Homo sapiens) (P00742 41-179 limits assumed): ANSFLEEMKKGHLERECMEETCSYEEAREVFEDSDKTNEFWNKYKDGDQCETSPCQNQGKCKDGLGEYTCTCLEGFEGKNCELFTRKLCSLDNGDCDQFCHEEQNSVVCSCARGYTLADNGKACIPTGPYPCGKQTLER
Chain of Coagulation factor X (Homo sapiens) (P00742 235-488 limits assumed): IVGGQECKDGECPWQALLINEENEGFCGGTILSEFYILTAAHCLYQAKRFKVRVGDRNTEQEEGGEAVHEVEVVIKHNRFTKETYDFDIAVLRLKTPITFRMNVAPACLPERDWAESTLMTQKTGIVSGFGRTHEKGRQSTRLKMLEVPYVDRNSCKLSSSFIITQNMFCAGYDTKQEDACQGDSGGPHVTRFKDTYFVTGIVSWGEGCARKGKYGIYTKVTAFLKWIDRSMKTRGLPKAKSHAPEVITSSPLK

## CC(C)C[C@H](NC(=O)CNC(=O)c1cc(Cl)ccc1Cl)B(O)O [IXAZOMIB]
[1]
  inhibition: Dose-dependent effect
[2]
  IC50: 5.3 to 5.7 µM
[3]
  Ratio: 2.4 ×10² /s.M
[4]
  EC50: 3.6 µM
[5]
  HC50 at 0.25 h: 408 µM
[6]
  GI50 at 24 h: 182 µM
[7]
  GI50 at 24 h: > 200 µM

## COC(=O)c1ccc(OC(=O)CCc2cc(OC)c(OC)c(OC)c2)cc1
[8]
  inhibition: Active
[9]
  Activity: inactive

## COc1ccc(C(=O)N[C@@H](Cc2ccccc2)C(=O)N[C@@H](CC(C)C)B(O)O)cc1
[10]
  IC50: 3 to 25 µM
[11]
  inhibition: Active
[12]
  Activity: 100%
[13]
  IC50: 3 to 25 µM
[1]
  inhibition: Dose-dependent effect
[2]
  IC50: 1.9 µM
[3]
  Ratio: 6.7 ×10² /s.M
[9]
  ΔTm: 29.5 to 42.2 °C
[4]
  EC50: 3.3 µM
[14]
  inhibition: inactive
[5]
  HC50 at 0.25 h: > 500 µM
[15]
  inhibition: inactive
[6]
  GI50 at 24 h: 196 µM
[7]
  GI50 at 24 h: > 200 µM

## CN[C@H](CC(C)C)C(=O)N[C@H]1C(=O)N[C@@H](CC(N)=O)C(=O)N[C@H]2C(=O)N[C@H]3C(=O)N[C@H](C(=O)N[C@H](C(=O)O)c4cc(O)cc(O)c4-c4cc3ccc4O)[C@H](O)c3ccc(c(Cl)c3)Oc3cc2cc(c3O[C@@H]2O[C@H](CO)[C@@H](O)[C@H](O)[C@H]2O[C@H]2C[C@](C)(N)[C@H](O)[C@H](C)O2)Oc2ccc(cc2Cl)[C@H]1O
[16]
  Activity: Active
[17]
  Activity: Active
[18]
  Activity: Active
[19]
  Activity: Active
[20]
  Activity: Active
[21]
  Activity: Active
[22]
  Activity: Active
[23]
  Activity: Active
